Source: PubChem BioAssay (several laboratories)
Sampled rows, rich in hits. Any-hit rate of the full collection: about 5.5%.
STAT1 inh = reduces IFN-gamma driven STAT1 reporter signal | NIH 3T3 STAT1-luciferase reporter, luminescence | inhibition, % at 5.5 µM | 0.35% of 200,000 active | AID 920;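 active = inhibition above a set limit, the mean inhibition across all tested compounds plus 3 SD, cut at about 34% in these data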
STAT3 blocker = reduces IL-6 driven STAT3 reporter signal; U3A cells, IL-6 STAT3-luciferase reporter, luminescence; host cell line lacks STAT1; inhibition, % at 5.5 µM; 0.89% of 190,000 active; AID 862;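 active = inhibition above the mean inhibition across all screened compounds plus 3 SD, cut at about 44% in these data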
KCC2 mod = modulators of human KCC2 chloride dependent transport | Q9H2X9 | KCC2 cells, thallium flux FluoZin-2 fluorescence | B-score of Tl+ flux slope (higher = more flux/activation; lower = inhibition) at 10 µM | 2.2% of 190,000 active | AID 1456;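 active = thallium flux slope and its plate-corrected score both differing from the plate sample mean at a set confidence after two filtering rounds, in either direction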;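 note: slope of fluorescence scaled to starting intensity during 10 to 20 s after thallium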
STAT3 act = STAT3 signaling activation; U3A cells, IL-6 STAT3-luciferase reporter, luminescence; 100% = signal with IL-6 EC80 alone; activation (% of control), % at 5.6 µM; 0.91% of 190,000 active;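 active = activation above the screen-wide mean of compound activation plus 3 SD, cut at about 130% in these data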
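Material: human STAT1-deficient U3A cells with stable STAT3-luciferase reporter / Probe or stimulus: IL-6 stimulus at 33 ng/mL final / Schedule: 1 h compound pre-exposure, 6 h IL-6 stimulation, 37 °C / Technique: luminescence / Read-out basis: percent of IL-6-only median luminescence / Control set: IL-6-only high control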
HSV replic up = HSV replication enhancement; HSV replication augmentation in cells, fold increase; maximum fold increase; 0.005% of 220,000 active; AID 1956; in the data active = maximum fold increase above about 1.5; inconclusive = no clear call, values can overlap the other calls; tested in PC3 cells
STAT1 act = STAT1 signaling activation; activation (% of control), % at 5.5 µM; NIH 3T3 STAT1-luciferase reporter, IFN-gamma, luminescence; 100% = IFN-gamma alone, no compound; 2.6% of 200,000 active; AID 932;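 active = activation above the screen-wide mean activation plus 3 SD, cut at about 130% in these data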
KCC2 sec1 = confirmation of human KCC2 transport modulators; normalised thallium flux (F/F0 slope) at 10 µM; 15% of 3,700 active; AID 1713; HEK293-KCC2, thallium flux, FluoZin2 fluorescence; hits give high values; shares compounds with KCC2 mod;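 active = thallium flux slope above the same plate's solvent-only control mean plus 3 SD; inconclusive = the two replicate wells disagree; inactive = no significant difference from solvent-only control wells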
KCC2 bumet counter = bumetanide-insensitive thallium flux in KCC2 cells with ouabain, counter-screen | shares compounds with KCC2 mod | HEK293-KCC2 + bumetanide/ouabain, thallium flux FluoZin2; hits give high values | normalized thallium flux at 10 µM | 49% of 3,700 active;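 active = thallium entry rate above the same plate's blocked-transporter control wells by more than 3 SD; inconclusive = the two repeat wells disagree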;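 note: raw slope of fluorescence over initial fluorescence between 10 and 20 s after thallium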
KCC2 secondary2 = KCC2 (human) modulation, second secondary assay | shares compounds with KCC2 mod | HEK293-KCC2, thallium flux FluoZin2 fluorescence; actives lie on both sides; F/F0 rise rate, 10–20 s post-thallium | normalized thallium flux at 10 µM | 23% of 3,700 active | AID 1715;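 active = thallium flux slope more than 3 SD above or below the plate's solvent-only control mean, mostly below; inconclusive = the two repeat wells disagreed; inactive = no significant shift from solvent-only controls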
HEK counter1 = acts in parental HEK cells, KCC2 counter-screen | shares compounds with KCC2 mod | HEK293 parental cells, thallium flux FluoZin2, ouabain; baseline-ratio fluorescence slope, 10–20 s after thallium | AID 1716 | thallium flux rate (normalised fluorescence) at 10 µM | 46% of 3,700 active;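 active = thallium flux rate significantly above the same plate's solvent-only control wells, beyond their mean plus 3 SD; inconclusive = the two replicate wells gave conflicting results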
KCC2 ouabain = KCC2 (human) modulation, ouabain retest | shares compounds with KCC2 mod | HEK293-KCC2, thallium flux FluoZin2 fluorescence; bidirectional: low = inhibitor, high = activator | raw Tl+ flux slope (below DMSO = inhibition, above = activation) at 10 µM | 48% of 3,700 active | AID 1717;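 active = thallium flux slope beyond 3 SD from same-plate DMSO control mean in most replicates, usually higher, sometimes lower; inconclusive = repeat tests gave conflicting results; inactive = no significant difference from controls in most replicates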;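 note: slope of initial-normalized fluorescence between seconds 10 and 20 after thallium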
HEK counter2 = counter-screen for KCC2 modulators: effect in parental HEK293 cells; shares compounds with KCC2 mod; 33% of 3,700 active; thallium flux FluoZin-2 fluorescence slope; AID 1718; thallium flux slope at 10 µM;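 active = thallium flux slope above the same plate's solvent-control mean plus 3 SD in both duplicate wells; inconclusive = duplicate wells that disagreed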;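 note: run without ouabain in cells lacking the KCC2 cotransporter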
Each line names hits and unclear results; the compound was inactive in the other large screens (follow-up assays come after a bar, where shown).

Cc1cnc(NC(=O)COc2cccc3c2OC(C)(C)C3)s1	none (no result: KCC2 mod) | KCC2 sec1 inactive | KCC2 bumet counter inactive | KCC2 secondary2 inactive | HEK counter1 inactive | KCC2 ouabain inconclusive | HEK counter2 inactive
COc1ccc(OC)c2sc(NC(=O)c3ccc(Cl)s3)nc12	none (no result: KCC2 mod)
O=C(CSc1ncccn1)NN=C1CCCCCC1	none
O=C1C=C(NCc2ccccc2)CCC1	none
c1ccc(-c2nc3ccccc3o2)nc1	none (no result: HSV replic up)
CCOc1ccc2nc(NC(=O)c3ccccn3)sc2c1	KCC2 mod 6.41 (no result: STAT1 inh, STAT3 blocker, STAT3 act, STAT1 act) | KCC2 sec1 inconclusive | KCC2 bumet counter 0.0278 | KCC2 secondary2 inactive | HEK counter1 0.0134 | KCC2 ouabain 0.0302 | HEK counter2 inconclusive
COc1cc(/C=C(\C#N)C(=O)NCc2ccccc2)ccc1OCc1ccc(C(=O)O)cc1	KCC2 mod -4.14 (no result: STAT1 inh, STAT3 blocker, STAT3 act, STAT1 act) | KCC2 sec1 inactive | KCC2 bumet counter 0.00875 | KCC2 secondary2 inactive | HEK counter1 inactive | KCC2 ouabain inconclusive | HEK counter2 inactive
CCc1c(-c2n[nH]c(=S)n2Cc2ccccc2)csc1C	KCC2 mod 14 | KCC2 sec1 inconclusive | KCC2 bumet counter 0.066 | KCC2 secondary2 inactive | HEK counter1 0.017 | KCC2 ouabain 0.035 | HEK counter2 0.011
Cc1ccc(/C=C/C(=O)C2C(=O)c3ccccc3C2=O)cc1	STAT3 blocker 60.5 (no result: KCC2 mod) | KCC2 sec1 inactive | KCC2 bumet counter 0.0673 | KCC2 secondary2 0.0628 | HEK counter1 0.0917 | KCC2 ouabain 0.0719 | HEK counter2 0.0544
CCCCC(=O)Nc1cc(Cl)ccc1C(=O)O	none
COc1ccc(-c2noc(C(=O)NCc3ccc(F)cc3)n2)cc1OC	none
Cc1cc(/C(N)=N/OC(=O)c2ccccc2Cl)no1	none (no result: STAT1 inh, STAT3 blocker, STAT3 act, STAT1 act)
O=S(=O)(Nc1cccc2ncccc12)c1cccs1	KCC2 mod 29 | KCC2 sec1 0.025 | KCC2 bumet counter 0.069 | KCC2 secondary2 0.037 | HEK counter1 0.027 | KCC2 ouabain 0.048 | HEK counter2 0.019
O=c1cc(CSc2nnnn2-c2ccccc2)nc2scc(-c3ccccc3)n12	KCC2 mod -4.71 | KCC2 sec1 inactive | KCC2 bumet counter inactive | KCC2 secondary2 0.0235 | HEK counter1 inactive | KCC2 ouabain 0.0127 | HEK counter2 inactive
Cc1nn(-c2ccccc2)nc1C(=O)Nc1nnc(C(F)(F)F)s1	KCC2 mod 24.2 (no result: STAT1 inh, STAT3 blocker, STAT3 act, STAT1 act) | KCC2 sec1 0.0163 | KCC2 bumet counter 0.0485 | KCC2 secondary2 inactive | HEK counter1 0.0188 | KCC2 ouabain 0.0403 | HEK counter2 0.0135
CCCn1c(N2CCC(Cc3ccccc3)CC2)nc2c1c(=O)[nH]c(=O)n2C	none (no result: KCC2 mod) | KCC2 sec1 inactive | KCC2 bumet counter inactive | KCC2 secondary2 inconclusive | HEK counter1 inconclusive | KCC2 ouabain 0.0159 | HEK counter2 inactive
O=C(Nc1ccc(C(=O)NC2CCCCC2)cc1)c1cncc(Br)c1	none (no result: KCC2 mod)
Cc1ccsc1/C=N/n1c(-c2ccncc2)n[nH]c1=S	none (no result: HSV replic up)
NNC(=O)c1cc(-c2cccs2)nc2ccccc12	none (no result: STAT1 inh, STAT3 blocker, STAT3 act, STAT1 act)
CCC(=O)Nc1ccc(C(=O)N/N=C/c2cc(Br)c(OC)cc2OC)cc1	none
CN(C)/C=C(\C#N)C(N)=C(C#N)C#N	none
O=C(CSc1ccccc1C(=O)NCc1ccccc1)NC1CCCCCCC1	KCC2 mod -4 | KCC2 sec1 inactive | KCC2 bumet counter inconclusive | KCC2 secondary2 0.021 | HEK counter1 inactive | KCC2 ouabain inconclusive | HEK counter2 inactive
Cc1ccc(/C=C2/NC(=O)N(Cc3ccccc3F)C2=O)s1	HSV replic up inconclusive
CCOC(=O)SC1=N/C(=C\c2ccc(N(C)C)cc2)C(=O)S1	KCC2 mod 19 | KCC2 sec1 0.017 | KCC2 bumet counter 0.021 | KCC2 secondary2 inactive | HEK counter1 0.013 | KCC2 ouabain 0.028 | HEK counter2 0.011
Cc1nn(Cc2n[nH]c(=S)n2Cc2ccccc2)c(C)c1Cl	none
COc1ccc(S(=O)(=O)N2CCC(C(=O)N3CCCCC3)CC2)cc1Cl	none
CN1CCN(c2ccc([N+](=O)[O-])c(-n3nc(-c4ccccc4)c4ccccc4c3=O)c2)CC1	none (no result: KCC2 mod)
N#CC1=C(Nc2ccc(Br)cc2)CCC1	none
CC(C)(C)C1CCc2c(sc(NC(=O)c3cccs3)c2C(=O)N2CCCCC2)C1 (centres undefined)	none (no result: KCC2 mod)
OCc1ccccc1CNCc1ccccc1	none (no result: KCC2 mod) | KCC2 sec1 inactive | KCC2 bumet counter inactive | KCC2 secondary2 inactive | HEK counter1 inactive | KCC2 ouabain inactive | HEK counter2 inactive
S=C(NC1CCCC1)NN1CCOCC1	none
COc1cc(C2/C(=C(/O)c3ccccc3)C(=O)C(=O)N2c2ccccn2)ccc1O (centres undefined)	none
CCOC(=O)c1c(NC(=O)OC)sc(C(=O)N(CC)CC)c1C	none
O=C(Nc1nc2c(s1)CCc1ccccc1-2)c1cccs1	none (no result: KCC2 mod)
